Activity calls are given as the source filed them. The calls are words filed in the database; no cut-off is given here.
Legend:
[1] = Toxicity in iv dosed mouse; format: organism-based; settings: in vivo
Rattus norvegicus [2] = experiment: Local anesthetic activity in rat assessed as frequency at 1% administered as base by sciatic nerve block method; format: functional, organism-based
In short: (§1)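 Rat sciatic nerve block. Solutions are dosed with concentration expressed as base, and the pH of each solution is recorded. Groups are typically 10 rats. Onset is given in min. Frequency is the number of rats blocked out of those tested. Duration is in min, as mean ± SD.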

Rattus norvegicus [3] = experiment: Local anesthetic activity in rat assessed as onset time at 1% administered as base by sciatic nerve block method; format: functional; in short: as §1
Rattus norvegicus [4] = experiment: Local anesthetic activity in rat assessed as duration of action at 1% administered as base by sciatic nerve block method; format: functional; in short: as §1
Rattus norvegicus [5] = experiment: Local anesthetic activity in rat assessed as duration of action at 2% administered as base by sciatic nerve block method; format: functional; in short: as §1
Rattus norvegicus [6] = experiment: Local anesthetic activity in rat assessed as frequency at 2% administered as base by sciatic nerve block method; format: functional, organism-based; in short: as §1
Rattus norvegicus [7] = experiment: Local anesthetic activity in rat assessed as onset time at 2% administered as base by sciatic nerve block method; format: functional; in short: as §1
Rattus norvegicus [8] = experiment: Toxicity in rat at 2% administered as base after 30 mins; format: organism-based; settings: in vivo, 0.5 h
Rattus norvegicus [9] = experiment: Toxicity in rat at 2% administered as base after 40 mins; format: organism-based; settings: in vivo
Rattus norvegicus [10] = experiment: Toxicity in rat at 2% administered as base after 25 mins; format: organism-based; settings: in vivo

Compound	LD50 [1] [mg/kg]	Activity (Rattus norvegicus [2])	Time (Rattus norvegicus [3]) [min]	Time (Rattus norvegicus [4]) [min]	Time (Rattus norvegicus [5]) [min]	Activity (Rattus norvegicus [6])	Time (Rattus norvegicus [7]) [min]	Activity (Rattus norvegicus [8])	Activity (Rattus norvegicus [9])	Activity (Rattus norvegicus [10])
CCCN1CCCC2(C1)C(=O)Nc1ccccc12 (configuration not stated) [listing 1 of 2 here]	41									
CCN1CCC2(C1)C(=O)Nc1ccccc12 (configuration not stated)	38	Active	4	67	85	Active	3			
CCN1CCCC12C(=O)Nc1ccccc12 (configuration not stated)	119	Active	6	83	107	Active	5			
CCN1CCC2(C1)C(=O)Nc1c(C)cccc12 (configuration not stated) [listing 1 of 2 here]		Active				Active				
CN1CCCCC12C(=O)Nc1ccccc12 (configuration not stated)	97	Active	5	81	97	Active	3			
CCCN1CCC2(C1)C(=O)Nc1ccccc12.Cl (configuration not stated)			3	66	78		2			
CN1CCC2(C1)C(=O)Nc1ccccc12 (configuration not stated)		Active	11	56	83	Active	6			
CCCN1CCCC2(C1)C(=O)Nc1ccccc12 (configuration not stated) [listing 2 of 2 here]		Active				Active				
CCN1CCC2(C1)C(=O)Nc1c(C)cccc12 (configuration not stated) [listing 2 of 2 here]	23									
CCCN1CCC2(C1)C(=O)Nc1ccccc12 (configuration not stated) [listing 1 of 2 here]		Active				Active				
CCCN1CCC2(C1)C(=O)Nc1ccccc12 (configuration not stated) [listing 2 of 2 here]	25									
CCN1CCC2(C1)C(=O)Nc1c(C)cccc12.Cl (configuration not stated)			3	93			2	Toxic		
CCCN1CCCC2(C1)C(=O)Nc1ccccc12.O=S(=O)(O)O (configuration not stated)			6	75	95		4			
CCN1CCC2(CC1)C(=O)Nc1c(C)cccc12	21	Active	3	108		Active	3		Toxic	Toxic
CCN1CCC2(CC1)C(=O)Nc1ccccc12	53	Active	6	86	120	Active	5			
CCN(CC)CC(=O)Nc1c(C)cccc1C [LIDOCAINE]		Active			141	Active	1			
